Measurements: ChEMBL document CHEMBL1137457, “5'-O-masked 2'-deoxyadenosine analogues as lead compounds for hepatitis C virus (HCV) therapeutic agents” (Bioorg Med Chem, 2007)
pEC50: −log10 of the molar value.

Tests used:
[1] = Cytotoxicity against Huh7 cells by XTT assay; assay type: cell-based; conditions: human, huh-7
Summary of the method: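 Cytotoxicity in the replicon-bearing cells measured by XTT tetrazolium assay per manufacturer's protocol; CC50 averaged from at least three independent experiments.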

Hepatitis C virus = experiment: Inhibition of HCV replication in Huh7 cells after 48 hrs by luciferase assay; assay type: functional, organism-based, Hepacivirus hominis; conditions: Huh-7, 48 h
Summary of the method: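 HCV subgenomic replicon cells carrying luciferase reporter; replicon inhibition read by luciferase after two-day incubation with compound; EC50 averaged from at least three independent experiments.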

[2] = Antiviral index, ratio of CC50 for Huh7 cells to EC50 for HCV replication; assay type: functional, Huh-7
Summary of the method: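 Antiviral index calculated as 50% toxic dose (XTT, replicon cells) divided by 50% effective dose (luciferase replicon read-out after two days); from at least three independent experiments.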

SMILES | CC50 [1] [µM] | pEC50 (Hepatitis C virus) | Ratio CC50/EC50 [2]
O[C@H]1C[C@H](n2cnc3c(Cl)ncnc32)O[C@@H]1COCc1ccccc1 | 178 | 4.75 | 10.1
O=C(OC[C@@H]1C[C@@H](O)[C@H](n2cnc3c(Cl)ncnc32)O1)c1ccccc1 | 70.5 | 4.42 | 1.9
CSc1ncnc2c1ncn2[C@H]1C[C@H](O)[C@@H](COC(=O)c2ccccc2)O1 | – | < 4.00 | –
CC(C)(C)C(=O)OC[C@H]1O[C@@H](n2cnc3c(Cl)ncnc32)C[C@@H]1O | 177 | 4.55 | 6.3
O=C(OC[C@H]1O[C@@H](n2cnc3c(O)ncnc32)C[C@@H]1O)c1ccccc1 | – | < 4.00 | –
O=C(OCC(CO)CCn1cnc2c(Cl)ncnc21)c1ccccc1 (configuration not stated) | 108 | 4.88 | 8.1
C=CCOC[C@H]1O[C@@H](n2cnc3c(Cl)ncnc32)C[C@@H]1O | 140 | 4.61 | 5.7
O=C(OC[C@H]1C[C@@H](n2cnc3c(Cl)ncnc32)[C@@H]1CO)c1ccccc1 | 20 | 5.19 | 3.1
CN(C)c1ncnc2c1ncn2[C@H]1C[C@H](O)[C@@H](COC(=O)c2ccccc2)O1 | > 200 | 4.65 | >9
OC[C@@H]1C[C@@H](O)[C@H](n2cnc3c(Cl)ncnc32)O1 | > 200 | 4.19 | >3.1
O=S(=O)(OC[C@H]1O[C@@H](n2cnc3c(Cl)ncnc32)C[C@@H]1O)c1ccccc1 | 146 | 4.54 | 5.1
COc1ccc(C(=O)OC[C@H]2O[C@@H](n3cnc4c(Cl)ncnc43)C[C@@H]2O)cc1 | 76.4 | 5.08 | 9.1
O=C(OC[C@H]1O[C@@H](n2cnc3c(Cl)ncnc32)C[C@@H]1O)c1ccccc1 | 111 | 5.21 | 18.2
OC[C@H]1O[C@@H](n2cnc3c(Cl)ncnc32)C[C@@H]1O | 173 | 4.33 | 3.7
OC[C@H]1O[C@@H](n2cnc3c(Cl)ncnc32)[C@H](O)[C@@H]1O | > 200 | 4.51 | >6.5
OCC(CO)CCn1cnc2c(Cl)ncnc21 | > 200 | 4.09 | >2.5
Nc1ncnc2c1ncn2[C@H]1C[C@H](O)[C@@H](COC(=O)c2ccccc2)O1 | > 200 | 3.98 | >1.9
Cc1cc(C)c(C(=O)OC[C@H]2O[C@@H](n3cnc4c(Cl)ncnc43)C[C@@H]2O)c(C)c1 | 91 | < 4.30 | <1.8
CCCC(=O)OC[C@H]1O[C@@H](n2cnc3c(Cl)ncnc32)C[C@@H]1O | > 200 | 4.52 | >6.6
NC(=O)c1ncn([C@@H]2O[C@H](CO)[C@@H](O)[C@H]2O)n1 [RIBAVIRIN] | > 200 | 4.26 | >3.7
OC[C@H]1C[C@@H](n2cnc3c(Cl)ncnc32)[C@@H]1CO | > 200 | 4.34 | 4.3
O=C(OC[C@H]1O[C@@H](n2cnc3c(Cl)ncnc32)[C@H](O)[C@@H]1O)c1ccccc1 | 97.3 | 4.39 | 2.4
